Reference: ChEMBL document CHEMBL1143728, “Anti-inflammatory benzenoids from Antrodia camphorata” (J Nat Prod, 2007)

What follows are compounds tested on Neutrophil (assay: Inhibition of fMLP-induced superoxide production in human neutrophils).
Type: functional, cell-based
In short: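 Neutrophils from venous blood of healthy volunteers (20-35 years), isolated by double-gradient Ficoll-Hypaque centrifugation with hypotonic lysis of red cells. Cells at 1 × 10⁶ cells/mL preincubated with test agent (100 µmol/L) 5 min at 37 °C, then stimulated with fMLP (1 µmol/L) in presence of ferricytochrome c (0.5 mg/mL). Extracellular superoxide read continuously by ferricytochrome c reduction at 550 nm. Inhibition % = [(control−resting)−(compound−resting)]/(control−resting) × 100. Three independent experiments, SEM; ibuprofen positive control.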

| IC50 [µM] | SMILES |
| --- | --- |
| 9.33 | C=C(C)C#Cc1c(OC)cc(OC)c(OC)c1C [ANTROCAMPHIN A] |
| 27.5 | CC(C)Cc1ccc(C(C)C(=O)O)cc1 (configuration not stated) [IBUPROFEN] |
| 26.1 | COc1cc(C)c(OC)c2c1OCO2 |
| > 100 | C[C@H]1[C@H](O)CC[C@@H]2[C@]1(C)CC[C@H]1[C@@]2(C)CC[C@@]2(C)[C@@H]3CC(C)(C)CC[C@]3(C)CC[C@]12C |
| > 100 | COc1cc(OC)c(OC)c(C)c1C#CC(C)=O [ANTROCAMPHIN B] |
| > 100 | COc1cc(OC)c(OC)c(C)c1C#C[C@@]1(C)OC(=O)O[C@@]1(C)C#Cc1c(OC)cc(OC)c(OC)c1C [ANTRODIOXOLANONE] |
| > 100 | COc1c(C)c(-c2c(C)c(OC)c3c(c2OC)OCO3)c(OC)c2c1OCO2 |
| > 100 | COc1cc(C(=O)Cl)c(OC)c(OC)c1OC |

| SMILES | IC50 [µM] |
| --- | --- |
| C=C(CC[C@@H](C(=O)O)[C@H]1CC[C@@]2(C)C3=CC[C@H]4C(C)(C)[C@@H](O)CC[C@]4(C)C3=CC[C@]12C)C(C)C [DEHYDROEBURICOIC ACID] | 77.5 |
| C=C(CC[C@@H](C)[C@H]1CC[C@H]2C3=C(C(=O)C[C@]12C)[C@@]1(C)CCC(=O)[C@@H](C)[C@@H]1CC3)[C@H](C)C(=O)O [ANTICIN A] | 8.55 |
| c1cc2c(cc1[C@H]1OC[C@H]3[C@@H]1CO[C@@H]3c1ccc3c(c1)OCO3)OCO2 [SESAMIN] | 90.2 |
| C=C(CC[C@@H](C)[C@H]1CC[C@H]2C3=C(C(=O)C[C@]12C)[C@@]1(C)CCC(=O)[C@@H](C)[C@@H]1CC3=O)[C@H](C)C(=O)O [ANTCIN B] | 9.82 |
